This is a sample that favours compounds with a hit; in the whole collection about 4.6% have one here.
TAAR1 ag = agonists of human TAAR1. activation, % at 3 µM. AID 624467. actives 0.99% (n = 360,000). CHO RD-HGA16 TAAR1, Fluo-8 calcium fluorescence; vehicle wells 0%, saturating PEA agonist 100%;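 active = activation above the mean activation of all test compounds in the run plus 3 SD, cut at about 38% in these data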
Target sequence (Q96RJ0 whole entry, looked up): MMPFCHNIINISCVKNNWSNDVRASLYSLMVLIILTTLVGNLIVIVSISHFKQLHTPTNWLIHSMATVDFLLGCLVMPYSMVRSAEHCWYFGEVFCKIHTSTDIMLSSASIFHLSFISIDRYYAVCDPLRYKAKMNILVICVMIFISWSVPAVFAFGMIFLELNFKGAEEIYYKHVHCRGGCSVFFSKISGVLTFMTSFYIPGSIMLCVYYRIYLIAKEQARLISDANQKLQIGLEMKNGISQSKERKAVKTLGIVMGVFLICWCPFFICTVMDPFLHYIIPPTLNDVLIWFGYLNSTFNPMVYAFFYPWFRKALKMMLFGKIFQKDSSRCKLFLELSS
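Test system: RD-HGA16 (CHO) cells co-expressing Gα16 and hTAAR1; dosing: one-point dosing at 3 µM (nominal); timing: 17-24 h seeding, 75 min 37 °C dye, 30 min RT; signal: kinetic Fluo-8 calcium fluorescence; read-out basis: % activation relative to PEA EC100 response; controls: DMSO and PEA EC100; replicates: n 1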
OX1R antag-1 = blocks the human orexin 1 receptor. OX1R-expressing cells, FRET antagonist read-out. inhibition, % at 6.6 µM. actives 1.8% (n = 330,000); in the data active = inhibition mostly above about 38%, no sharp cut-off; inactive = mostly below about 40%;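 note: 0% = agonist challenge alone and 100% = reference antagonist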
Target sequence (O43613 whole entry, looked up): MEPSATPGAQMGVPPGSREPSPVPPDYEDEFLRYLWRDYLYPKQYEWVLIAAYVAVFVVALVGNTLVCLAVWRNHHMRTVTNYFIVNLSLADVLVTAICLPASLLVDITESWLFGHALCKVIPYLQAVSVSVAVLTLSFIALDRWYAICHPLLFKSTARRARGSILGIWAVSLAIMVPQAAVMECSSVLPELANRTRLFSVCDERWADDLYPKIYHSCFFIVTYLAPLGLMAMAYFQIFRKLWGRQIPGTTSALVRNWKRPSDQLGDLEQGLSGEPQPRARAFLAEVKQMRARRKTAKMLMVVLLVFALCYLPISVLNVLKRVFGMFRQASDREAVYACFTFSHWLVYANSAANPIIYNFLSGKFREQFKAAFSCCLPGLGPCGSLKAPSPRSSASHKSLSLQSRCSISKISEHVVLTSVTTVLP
GPR7 antagonist = blocks human GPR7 receptor signaling. GPR7-expressing cells, fluorescence antagonist assay. inhibition, % at 4.4 µM. actives 1.1% (n = 290,000); in the data active = inhibition above about 16%, passing the limit was not always enough;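 note: cells stimulated with the agonist NPW; 0% = agonist with vehicle and 100% = vehicle without agonist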
CHO parental Ca = signal in parental CHO cells, OX1R antagonist counter-screen; actives 0.63% (n = 330,000); inhibition, % at 5.6 µM; parental CHO-K1, ATP-induced calcium, Fluo-8 fluorescence;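 active = inhibition above that plate's mean sample inhibition plus 3 SD, cut at about 26% in these data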;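 note: 0% = ATP-challenged DMSO wells and 100% = DMSO wells without ATP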
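Material: parental CHO cells / Compound: single nominal dose of 5.6 µM per compound / Signal: Fluo-8 fluorescence / Replicates: singlicate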
TAAR1 antag = antagonists of human TAAR1. CHO RD-HGA16 TAAR1, Fluo-8 calcium fluorescence, antagonist. Q96RJ0. actives 1.5% (n = 360,000). AID 624466. inhibition, % at 3 µM;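 active = inhibition above a per-plate cutoff, the mean inhibition of test compounds on that plate plus 3 SD, cut at about 49% in these data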;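 note: 0% = DMSO plus EC80 beta-PEA response and 100% = DMSO alone without agonist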
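Test system: hTAAR1-expressing CHO RD-HGA16 cells, Gα16-coupled; Probe or stimulus: EC80 β-phenethylamine stimulus; Compound dosing: single nominal final test compound concentration of 3 µM; Timing: 140 s kinetic read after compound, 140 s after agonist; Signal: Fluo-8 calcium-sensitive fluorescence; Measure: % inhibition of agonist calcium response; Controls: DMSO and EC80 PEA controls.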
OX1R antag-2 = antagonists of human orexin 1 receptor; inhibition, % at 5 µM; CHO/OX1R cells, Fluo-8 calcium fluorescence, orexin A; O43613; actives 0.43% (n = 330,000);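 active = inhibition above its plate's threshold, mean inhibition of all tested compounds on the plate plus 3 SD, cut at about 37% in these data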;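 note: 0% = orexin A challenge wells and 100% = SB-334867-A antagonist wells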
An asterisk follows results filed as active; . = no result given.

SMILES | TAAR1 ag | OX1R antag-1 | GPR7 antagonist | CHO parental Ca | TAAR1 antag | OX1R antag-2
O=C(Nc1ccccc1)Nc1ccc(Cl)c(S(=O)(=O)N2CCOCC2)c1 | 32.8 | 14.3 | 18.0* | 8.2 | 15.8 | -9.4
O=C(O)C(Cc1c[nH]c2ccccc12)NS(=O)(=O)c1cccc2nsnc12 (stereo unspecified) | 3.6 | 61.0* | 2.1 | -6.0 | -26.3 | -6.4
CCOc1ccc(CCNC(=O)CS(=O)Cc2nc(-c3ccc(OC)cc3)oc2C)cc1OCC (stereo unspecified) | -0.6 | 49.7* | -16.7 | -24.4 | -1.2 | 3.4
COc1cc(-c2cc(NC(C)=O)c3ncc(-c4ccccc4)n3c2)cc(OC)c1OC | 2.9 | . | . | . | 49.5* | .
O=S(=O)(c1ccccc1)N1CCC(O)(CSc2ccc(Cl)cc2)CC1 | 7.7 | 24.8 | -5.5 | 61.6* | 21.9 | 45.6*
CCN(CC)c1ccc(/C=N/NC(=O)c2cccc(S(=O)(=O)Nc3ccccc3OC)c2)cc1 | 5.3 | 45.3 | -12.1 | -7.2 | 2.5 | -11.1
Cn1cccc1/C=C1\SC(=O)N(CC(=O)Nc2ccc(Cl)cc2)C1=O | 27.5 | 2.6 | -7.3 | -10.9 | 54.6* | -15.8
Cc1ccc(NC(=O)Cn2sc3nc(C)cc(C)c3c2=O)c(Cl)c1 | 25.0 | 4.4 | -15.5 | 46.4* | -10.8 | 25.0
COC(=O)[C@]12C[C@H](CC(=O)NCCCN3CCCC3=O)C(=O)N(CCC3=CCCCC3)C1=C[C@H](C(C)(C)C)O[C@@H]2C | 1.4 | . | . | . | -27.4 | .
Cc1ccc(NC(=O)c2cc(N3C(=O)CCC3=O)ccc2N2CCOCC2)cc1 | 4.0 | 18.6 | 14.9 | -9.3 | 3.2 | -11.8
NS(=O)(=O)c1ccc(NC(=O)Nc2ccc(Cl)cc2)cc1 | 40.7* | 4.7 | 2.2 | 7.3 | 38.5 | 0.1
O=C(NCc1cccnc1)c1ccc(-c2ccc(Cl)cc2)o1 | -0.4 | 16.2 | 9.3 | -16.0 | 2.8 | -21.3
c1csc(CNc2ccn3nc(-c4ccc(OCCN5CCOCC5)cc4)cc3n2)c1 | 29.3 | . | . | . | 33.1 | .
CCOC(=O)c1cc2c(=O)n3cccc(C)c3nc2n(CC(C)C)c1=NC(=O)c1ccco1 | 4.6 | 53.6* | -6.3 | -14.9 | -36.8 | -21.2
O=C(NC(=S)NNC(=O)c1ccco1)c1ccccc1 | 7.4 | 7.4 | -11.6 | 6.0 | -6.4 | 5.3
O=C(NCc1ccccc1)[C@H]1CCCN1C(=O)[C@H]1CCCN1C(=O)c1ccc(Cl)cc1 | 0.6 | . | . | . | -11.8 | .
COCCNCCCOc1ccc(C(C)(C)c2ccccc2)cc1 | 23.6 | 21.1 | -5.3 | -12.8 | -20.8 | -11.6
CC(C)(C)n1nc2c(c1NC(=O)c1ccccc1)CS(=O)(=O)C2 | 1.0 | 16.1 | 1.3 | -6.8 | -11.7 | -4.0
C[C@@H]1CN([C@H](C)CO)C(=O)CCCn2nncc2CO[C@@H]1CN(C)C(=O)Nc1ccnc(N2CCOCC2)c1 | 1.6 | . | . | . | -7.9 | .
CC(=O)c1cccc(N=Cc2c(O)c3ccccc3oc2=O)c1 | -0.9 | 21.5 | -15.8 | -7.7 | 4.3 | -21.7
O=c1c(NCCc2ccc(Cl)cc2)c(-c2ccccc2)c1=O | 42.1* | 1.6 | -3.2 | -3.9 | -20.7 | -9.4
CC(=O)c1c(C)[nH]c(C(=O)OCC(=O)Nc2cc(Cl)ccc2[N+](=O)[O-])c1C | 16.3 | 48.4* | -0.4 | 26.8* | 51.1* | -7.8
N#C/C(=C\c1ccc(N2CCOCC2)o1)C(=O)NCCc1ccccc1 | 40.6* | 26.2 | 9.7 | 11.7 | 31.9 | 19.0
O=C(O)c1cccc(NC2=C(N3CCOCC3)C(=O)c3ccccc3C2=O)c1 | 0.5 | 23.6 | -17.5 | 2.8 | 2.6 | 11.6
CN1CCN(c2nc(-c3ccc(Cl)s3)cs2)CC1 | 9.8 | 7.6 | 2.6 | -14.7 | -18.0 | -5.2
SMILES | TAAR1 ag | OX1R antag-1 | GPR7 antagonist | CHO parental Ca | TAAR1 antag | OX1R antag-2
O=C(COC(=O)c1n[nH]c2ccccc12)NC(=O)NC1CCCCC1 | 43.6* | 24.0 | -4.5 | -8.9 | -7.1 | -34.7
CN(C(=O)COC(=O)c1cc2ccccc2oc1=O)C1CCCCC1 | 1.3 | 27.5* | . | -9.5 | 12.0 | -20.3
CCCCOC(=O)CCn1c(=S)oc2ccccc21 | 44.5* | 5.9 | -1.0 | -7.0 | 25.1 | -42.2
O=C(NCCc1ccccc1)c1ccc(-n2cnnn2)cc1 | 7.7 | 3.0 | 18.2* | -1.0 | 2.6 | 8.5
Cc1ccc2nc3ccc(N4CCCC4)nn3c(=O)c2c1 | 4.8 | 77.7* | -0.9 | -1.8 | -13.8 | -16.1
COc1ccc(S(=O)(=O)c2nnn(-c3cccc(Cl)c3)c2N)cc1 | 46.2* | 17.7 | 20.3* | 2.4 | 3.6 | 10.6
O=C(N/C(=C/c1ccc([N+](=O)[O-])cc1)C(=O)N1CCOCC1)c1ccco1 | 0.0 | 74.2* | 4.2 | -1.7 | -28.5 | -11.7
O=C(CNC(=O)c1ccccc1Cl)N/N=C/c1ccc([N+](=O)[O-])s1 | 11.6 | 51.1* | -3.6 | -3.5 | -8.6 | -24.5
COc1ccccc1N1CCN(C(=O)c2cc3c(C)nc4ccccc4c3o2)CC1 | 5.3 | 22.6 | -16.7 | -12.2 | 54.3* | -14.9
COc1ccc(NS(=O)(=O)c2ccc(-c3cnc(C4CC4)o3)cc2)cc1OC | 3.3 | 53.3 | 27.6 | 55.3* | 9.6 | 27.2
Cn1c(=O)c2c(ncn2CC(=O)Nc2nc(-c3ccc(F)c(F)c3)cs2)n(C)c1=O | 2.2 | 11.8 | -4.8 | 98.8* | -30.0 | -13.1
COC(=O)N1C[C@H](Oc2cccc3ccccc23)[C@H]2C[C@@H]1c1ccccc1O2 | -0.1 | . | . | . | -32.2 | .
Fc1ccccc1CN1CCCN(C(=S)Nc2cccc(Cl)c2)C1 | 12.2 | 26.9 | 2.4 | 40.3* | 10.2 | 5.6
CC(=O)N(Cc1ccccc1)c1ncc2c(n1)c(=O)c(C#N)c1ccccn12 | -1.9 | 63.3* | 6.2 | -15.0 | -16.2 | 4.3
COc1cc(NC(=O)C(=O)NCCN2CCNCC2)c(OC)cc1Cl | 6.5 | 18.4 | -23.2 | -10.2 | 5.5 | -31.5
CC1CC(C)(C)CC2(C1)NC(=O)N(CC(=O)OCc1ccc(Br)cc1)C2=O (stereo unspecified) | 41.3* | -3.5 | . | -9.9 | 22.7 | -30.8
CCC(C(=O)Nc1c(C)cccc1C)n1c(-c2ccc(-c3ccccc3)cc2)nc2ccccc21 (stereo unspecified) | 0.0 | . | . | . | -45.0 | .
COc1cc(CN2C[C@@H](CO)O[C@@H](n3cnc4c(NCCN(C)C)ncnc43)C2)cc(OC)c1OC | 2.0 | . | . | . | -15.4 | .
O=[S@]1Oc2ccccc2-c2ccccc21 | 51.0* | 6.1 | . | -5.1 | 12.4 | 8.8
CSc1ccc(S(=O)(=O)NCC(=O)OCC(=O)N(C)Cc2ccccc2)cc1[N+](=O)[O-] | 4.0 | 51.3* | . | -9.1 | 11.7 | -21.9

Bioassay records as filed in PubChem.
